Measured values from ChEMBL document CHEMBL1150387, “Development and experimental validation of a docking strategy for the generation of kinase-targeted libraries” (J Med Chem, 2008).

How the values were obtained:
[1] = Inhibition of PKA at 10 uM by HTRF assay relative to control
In short: (§1)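 HTRF kinase assay, one panel of kinases. Inhibitor stock 50 µM in 100% DMSO; tested at 10 µM. ATP and substrate at final levels near Km. Final buffer: 50 mM Hepes/NaOH pH 7.4, 40 µM Na3VO4, 0.005% Tween-20, 1 mM DTT, MnCl2 or MgCl2 at kinase-dependent levels. Started by adding ATP/substrate. Reaction run at room temperature, time varied by kinase. Detection mix in 50 mM Hepes pH 7.4, 0.1% BSA, 150 mM KF, incubated ≥1 h at room temperature. Activity expressed as % of uninhibited control; n=2.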

[2] = molecular target: Cyclin-dependent kinase 1 (Homo sapiens) (UniProt P06493); assay: Inhibition of CDK1 at 10 uM by HTRF assay relative to control; in short: as §1
[3] = molecular target: Tyrosine-protein kinase Lyn (Homo sapiens) (UniProt P07948); assay: Inhibition of Lyn at 10 uM by HTRF assay relative to control; in short: as §1
[4] = molecular target: Cyclin-dependent kinase 2 (Homo sapiens) (UniProt P24941); assay: Inhibition of CDK2 at 10 uM by HTRF assay relative to control; in short: as §1
[5] = molecular target: Fibroblast growth factor receptor 1 (Homo sapiens) (UniProt P11362); assay: Inhibition of FGFR1 at 10 uM by HTRF assay relative to control; in short: as §1
[6] = molecular target: Protein-tyrosine kinase 6 (Homo sapiens) (UniProt Q13882); assay: Inhibition of Brk at 10 uM by HTRF assay relative to control; in short: as §1
[7] = molecular target: MAP kinase-activated protein kinase 2 (Homo sapiens) (UniProt P49137); assay: Inhibition of MAPKAPK2 at 10 uM by HTRF assay relative to control; in short: as §1
[8] = molecular target: High affinity nerve growth factor receptor (Homo sapiens) (UniProt P04629); assay: Inhibition of TrkA at 10 uM by HTRF assay relative to control; in short: as §1
[9] = molecular target: T1, Serine/threonine-protein kinase Chk1 (Homo sapiens) (UniProt O14757); assay: Inhibition of CHK1 at 10 uM by HTRF assay relative to control; in short: as §1
T1 sequence (whole entry): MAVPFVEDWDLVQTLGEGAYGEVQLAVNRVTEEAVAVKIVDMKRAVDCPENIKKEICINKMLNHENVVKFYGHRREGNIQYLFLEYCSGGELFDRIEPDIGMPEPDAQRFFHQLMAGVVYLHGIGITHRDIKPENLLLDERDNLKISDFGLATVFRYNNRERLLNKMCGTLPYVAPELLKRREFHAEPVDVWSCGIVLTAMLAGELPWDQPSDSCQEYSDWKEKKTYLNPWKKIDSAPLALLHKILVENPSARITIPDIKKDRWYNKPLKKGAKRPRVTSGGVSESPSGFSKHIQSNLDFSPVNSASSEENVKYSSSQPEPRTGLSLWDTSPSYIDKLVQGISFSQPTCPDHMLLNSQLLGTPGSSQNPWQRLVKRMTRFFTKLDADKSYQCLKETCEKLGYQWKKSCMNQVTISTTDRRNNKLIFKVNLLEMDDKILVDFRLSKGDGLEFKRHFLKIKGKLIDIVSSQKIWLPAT

[10] = molecular target: Mitogen-activated protein kinase 1 (Homo sapiens) (UniProt P28482); assay: Inhibition of ERK2 at 10 uM by HTRF assay relative to control; in short: as §1
[11] = molecular target: T2, Tyrosine-protein kinase JAK3 (Homo sapiens) (UniProt P52333); assay: Inhibition of JAK3 at 10 uM by HTRF assay relative to control; in short: as §1
T2 sequence (whole entry): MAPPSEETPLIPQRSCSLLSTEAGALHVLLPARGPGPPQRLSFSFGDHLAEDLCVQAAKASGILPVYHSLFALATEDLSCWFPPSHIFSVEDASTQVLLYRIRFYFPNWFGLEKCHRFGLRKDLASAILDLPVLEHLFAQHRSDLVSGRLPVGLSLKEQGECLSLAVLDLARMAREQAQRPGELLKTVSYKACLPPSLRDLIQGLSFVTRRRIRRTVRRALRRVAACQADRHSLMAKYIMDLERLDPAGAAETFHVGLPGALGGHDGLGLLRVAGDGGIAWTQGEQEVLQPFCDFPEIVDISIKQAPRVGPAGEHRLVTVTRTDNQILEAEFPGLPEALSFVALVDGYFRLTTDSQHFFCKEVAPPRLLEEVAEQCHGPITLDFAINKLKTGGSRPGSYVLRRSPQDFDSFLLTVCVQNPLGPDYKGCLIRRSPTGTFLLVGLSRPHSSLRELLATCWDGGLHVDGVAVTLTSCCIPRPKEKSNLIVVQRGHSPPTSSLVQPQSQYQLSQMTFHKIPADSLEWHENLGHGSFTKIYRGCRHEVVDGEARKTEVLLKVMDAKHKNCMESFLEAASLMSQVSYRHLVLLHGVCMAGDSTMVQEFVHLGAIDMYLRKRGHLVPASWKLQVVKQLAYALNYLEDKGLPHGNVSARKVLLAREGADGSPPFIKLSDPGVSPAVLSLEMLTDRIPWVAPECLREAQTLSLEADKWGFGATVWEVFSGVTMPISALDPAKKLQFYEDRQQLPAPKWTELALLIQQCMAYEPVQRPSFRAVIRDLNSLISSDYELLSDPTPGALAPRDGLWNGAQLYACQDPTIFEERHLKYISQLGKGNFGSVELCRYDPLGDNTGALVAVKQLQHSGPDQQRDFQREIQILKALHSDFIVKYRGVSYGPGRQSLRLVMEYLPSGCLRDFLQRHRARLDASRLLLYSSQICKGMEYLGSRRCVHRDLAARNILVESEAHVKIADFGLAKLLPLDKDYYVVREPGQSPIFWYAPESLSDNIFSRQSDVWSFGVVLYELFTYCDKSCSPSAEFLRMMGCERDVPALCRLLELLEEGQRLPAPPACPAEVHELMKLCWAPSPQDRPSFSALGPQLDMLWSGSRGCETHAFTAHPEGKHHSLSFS

[12] = molecular target: Ribosomal protein S6 kinase beta-1 (Homo sapiens) (UniProt P23443); assay: Inhibition of p70S6K at 10 uM by HTRF assay relative to control; in short: as §1
Sequence of Ribosomal protein S6 kinase beta-1 (Homo sapiens) (P23443 whole entry, looked up): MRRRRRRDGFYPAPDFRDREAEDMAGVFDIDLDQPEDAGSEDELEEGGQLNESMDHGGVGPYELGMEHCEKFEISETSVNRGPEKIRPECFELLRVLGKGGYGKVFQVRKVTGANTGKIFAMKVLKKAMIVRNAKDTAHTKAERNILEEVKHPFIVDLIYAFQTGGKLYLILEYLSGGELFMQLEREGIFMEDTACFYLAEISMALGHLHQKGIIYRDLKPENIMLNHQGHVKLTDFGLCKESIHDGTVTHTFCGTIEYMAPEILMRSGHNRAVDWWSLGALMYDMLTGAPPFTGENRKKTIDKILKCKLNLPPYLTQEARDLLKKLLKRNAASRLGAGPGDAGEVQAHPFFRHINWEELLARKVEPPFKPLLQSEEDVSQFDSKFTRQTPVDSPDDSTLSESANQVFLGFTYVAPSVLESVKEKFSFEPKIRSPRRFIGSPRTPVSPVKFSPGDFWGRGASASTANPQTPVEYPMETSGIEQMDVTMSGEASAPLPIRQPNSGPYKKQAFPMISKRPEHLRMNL

Sequence of High affinity nerve growth factor receptor (Homo sapiens) (P04629 33-796 limits assumed): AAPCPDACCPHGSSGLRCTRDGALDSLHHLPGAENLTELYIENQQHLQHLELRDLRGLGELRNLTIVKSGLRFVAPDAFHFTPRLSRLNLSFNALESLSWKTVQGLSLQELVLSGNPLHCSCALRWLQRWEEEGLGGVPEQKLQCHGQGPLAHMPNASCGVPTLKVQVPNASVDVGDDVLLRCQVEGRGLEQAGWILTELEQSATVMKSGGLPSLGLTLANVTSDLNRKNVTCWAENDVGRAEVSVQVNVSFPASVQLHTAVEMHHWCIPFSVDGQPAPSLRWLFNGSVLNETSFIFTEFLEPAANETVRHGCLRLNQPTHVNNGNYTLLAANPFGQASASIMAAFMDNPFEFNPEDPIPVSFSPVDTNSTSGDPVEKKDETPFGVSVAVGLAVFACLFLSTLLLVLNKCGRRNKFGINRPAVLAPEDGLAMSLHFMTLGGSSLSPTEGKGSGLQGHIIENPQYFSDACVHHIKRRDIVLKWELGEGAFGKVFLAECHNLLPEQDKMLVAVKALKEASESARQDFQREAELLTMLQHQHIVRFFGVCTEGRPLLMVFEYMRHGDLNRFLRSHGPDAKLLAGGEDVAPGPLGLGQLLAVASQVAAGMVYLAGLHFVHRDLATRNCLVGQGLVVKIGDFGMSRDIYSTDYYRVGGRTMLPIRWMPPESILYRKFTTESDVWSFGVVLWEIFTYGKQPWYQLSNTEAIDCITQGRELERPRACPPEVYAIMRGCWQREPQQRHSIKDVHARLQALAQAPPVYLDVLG
Sequence of MAP kinase-activated protein kinase 2 (Homo sapiens) (P49137 whole entry, looked up): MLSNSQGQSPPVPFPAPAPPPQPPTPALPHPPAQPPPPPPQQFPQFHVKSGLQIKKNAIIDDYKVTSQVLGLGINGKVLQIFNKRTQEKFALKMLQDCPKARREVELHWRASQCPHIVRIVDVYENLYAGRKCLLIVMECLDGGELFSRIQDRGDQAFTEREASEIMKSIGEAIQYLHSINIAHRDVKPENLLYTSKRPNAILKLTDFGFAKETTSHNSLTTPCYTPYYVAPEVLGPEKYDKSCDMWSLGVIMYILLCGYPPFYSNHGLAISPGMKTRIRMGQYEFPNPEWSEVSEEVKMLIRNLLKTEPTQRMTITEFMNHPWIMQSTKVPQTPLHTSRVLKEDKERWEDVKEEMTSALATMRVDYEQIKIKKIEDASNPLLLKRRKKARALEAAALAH
Sequence of Tyrosine-protein kinase Lyn (Homo sapiens) (P07948 2-512 limits assumed): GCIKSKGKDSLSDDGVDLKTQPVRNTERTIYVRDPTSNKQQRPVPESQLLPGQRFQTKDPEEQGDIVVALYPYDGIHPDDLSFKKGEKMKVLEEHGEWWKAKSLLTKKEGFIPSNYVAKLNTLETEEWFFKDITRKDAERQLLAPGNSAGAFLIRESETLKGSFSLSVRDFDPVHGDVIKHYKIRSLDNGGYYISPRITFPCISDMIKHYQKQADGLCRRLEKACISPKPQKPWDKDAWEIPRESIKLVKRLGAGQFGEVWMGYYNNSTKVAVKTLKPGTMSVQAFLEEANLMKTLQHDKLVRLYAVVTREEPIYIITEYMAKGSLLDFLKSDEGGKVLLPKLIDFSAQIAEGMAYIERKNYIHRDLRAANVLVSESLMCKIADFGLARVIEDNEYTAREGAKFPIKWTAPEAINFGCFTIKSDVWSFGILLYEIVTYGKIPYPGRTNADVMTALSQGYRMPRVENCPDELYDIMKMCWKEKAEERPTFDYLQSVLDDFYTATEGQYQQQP
Sequence of Mitogen-activated protein kinase 1 (Homo sapiens) (P28482 whole entry): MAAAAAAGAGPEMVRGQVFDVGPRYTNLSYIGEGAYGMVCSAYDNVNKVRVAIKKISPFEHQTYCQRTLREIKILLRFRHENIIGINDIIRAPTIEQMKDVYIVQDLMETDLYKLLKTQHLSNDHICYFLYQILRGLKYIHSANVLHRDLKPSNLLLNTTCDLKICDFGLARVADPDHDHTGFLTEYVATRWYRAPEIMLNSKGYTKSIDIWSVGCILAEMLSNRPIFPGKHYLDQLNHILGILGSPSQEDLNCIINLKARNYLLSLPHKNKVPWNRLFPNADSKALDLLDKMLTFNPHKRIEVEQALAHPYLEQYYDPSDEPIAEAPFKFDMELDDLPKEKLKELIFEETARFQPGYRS
Sequence of Cyclin-dependent kinase 1 (Homo sapiens) (P06493 whole entry, looked up): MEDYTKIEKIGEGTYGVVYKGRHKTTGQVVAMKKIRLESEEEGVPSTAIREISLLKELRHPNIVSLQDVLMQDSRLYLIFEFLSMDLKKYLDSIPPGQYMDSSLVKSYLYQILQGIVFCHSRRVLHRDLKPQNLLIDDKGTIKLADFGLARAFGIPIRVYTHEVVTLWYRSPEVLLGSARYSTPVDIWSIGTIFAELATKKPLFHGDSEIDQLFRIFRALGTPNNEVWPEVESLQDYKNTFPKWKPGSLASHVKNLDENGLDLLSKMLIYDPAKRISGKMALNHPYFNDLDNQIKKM
Sequence of Protein-tyrosine kinase 6 (Homo sapiens) (Q13882 whole entry, looked up): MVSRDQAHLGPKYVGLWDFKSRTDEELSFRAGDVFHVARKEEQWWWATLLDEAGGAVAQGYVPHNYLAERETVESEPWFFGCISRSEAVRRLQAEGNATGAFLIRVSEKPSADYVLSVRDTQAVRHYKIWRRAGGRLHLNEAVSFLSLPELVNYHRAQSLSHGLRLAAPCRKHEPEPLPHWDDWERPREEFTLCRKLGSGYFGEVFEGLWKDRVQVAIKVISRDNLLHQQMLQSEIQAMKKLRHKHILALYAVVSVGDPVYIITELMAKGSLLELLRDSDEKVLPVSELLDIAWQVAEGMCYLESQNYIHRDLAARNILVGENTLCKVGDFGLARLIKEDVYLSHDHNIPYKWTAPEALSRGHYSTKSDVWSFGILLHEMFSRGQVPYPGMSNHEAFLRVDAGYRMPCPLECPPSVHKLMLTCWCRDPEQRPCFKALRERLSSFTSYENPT
Sequence of Fibroblast growth factor receptor 1 (Homo sapiens) (P11362 22-822 limits assumed): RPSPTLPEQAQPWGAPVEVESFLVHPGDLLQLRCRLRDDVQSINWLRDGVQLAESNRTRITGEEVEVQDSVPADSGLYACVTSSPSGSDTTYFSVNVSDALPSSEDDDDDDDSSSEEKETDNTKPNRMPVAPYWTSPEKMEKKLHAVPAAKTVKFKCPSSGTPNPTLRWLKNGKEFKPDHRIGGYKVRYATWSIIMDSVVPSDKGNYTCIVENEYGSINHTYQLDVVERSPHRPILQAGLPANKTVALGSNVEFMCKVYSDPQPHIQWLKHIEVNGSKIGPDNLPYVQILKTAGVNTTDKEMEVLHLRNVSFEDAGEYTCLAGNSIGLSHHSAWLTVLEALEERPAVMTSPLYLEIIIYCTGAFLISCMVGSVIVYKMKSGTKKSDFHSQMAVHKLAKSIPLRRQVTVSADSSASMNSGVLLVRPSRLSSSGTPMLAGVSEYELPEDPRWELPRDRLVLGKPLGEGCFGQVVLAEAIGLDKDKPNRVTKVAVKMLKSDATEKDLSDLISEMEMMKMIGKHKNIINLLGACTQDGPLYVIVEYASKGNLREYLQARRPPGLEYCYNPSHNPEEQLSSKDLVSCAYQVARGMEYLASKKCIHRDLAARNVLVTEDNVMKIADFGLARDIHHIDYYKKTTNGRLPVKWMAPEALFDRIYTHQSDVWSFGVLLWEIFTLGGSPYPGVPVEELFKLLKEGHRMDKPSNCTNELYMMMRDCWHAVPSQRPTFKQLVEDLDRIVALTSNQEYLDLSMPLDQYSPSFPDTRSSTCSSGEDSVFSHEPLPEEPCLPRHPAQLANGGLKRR

| Compound | inhibition [1] [%] | inhibition [2] [%] | inhibition [3] [%] | inhibition [4] [%] | inhibition [5] [%] | inhibition [6] [%] | inhibition [7] [%] | inhibition [8] [%] | inhibition [9] [%] | inhibition [10] [%] | inhibition [11] [%] | inhibition [12] [%] |
| --- | --- | --- | --- | --- | --- | --- | --- | --- | --- | --- | --- | --- |
| Cc1cccc(N(C)c2cc(Nc3cccc(C(=O)NCc4ccncc4)c3)ncn2)c1 | 0 | 7 | 19 | 20 | 0 | 0 | 0 | 13 | 3 | 6 | 0 | 9 |
| COc1cccc(Nc2cc(Nc3cccc(C(=O)N(C)CCc4ccccn4)c3)nc(N)n2)c1 | 0 | 0 | 9 | 1 | 7 | 21 | 0 | 9 | 9 | 0 | 18 | 8 |
| Cc1cccc(N(C)c2cc(Nc3cccc(C(=O)N(CC(C)C)CC(C)C)c3)ncn2)c1 | 2 | 0 | 2 | 6 | 0 | 7 | 0 | 9 | 0 | 6 | 0 | 11 |
| Cc1cc(C(=O)N2CCN(c3ncnc4c3CN(Cc3ccccc3)CC4)CC2)c(C)n1C | 0 | 0 | 2 | 3 | 0 | 22 | 0 | 0 | 3 | 2 | 0 | 7 |
| CN(CCCn1ccnc1)C(=O)[C@@H]1CCCN1c1nccc(Nc2ccccc2)n1 | 0 | 0 | 0 | 24 | 0 | 4 | 2 | 11 | 0 | 0 | 0 | 6 |
| Nc1nc(N2CCOCC2)cc(N2CCC(C(=O)NCCc3ccc(O)cc3)CC2)n1 | 0 | 0 | 5 | 5 | 15 | 0 | 0 | 6 | 3 | 11 | 0 | 6 |
| Cc1cccc(Oc2ccnc(N3CCN(C(=O)c4c(C)noc4C)CC3)n2)c1 | 2 | 0 | 0 | 2 | 5 | 2 | 0 | 8 | 3 | 0 | 0 | 5 |
| Cc1cccc(Oc2ccnc(N3CCC[C@H]3C(=O)NCCCn3ccnc3)n2)c1 | 0 | 0 | 1 | 3 | 1 | 0 | 2 | 7 | 3 | 0 | 7 | 7 |
| Cc1cccc(Oc2ccnc(N3CCN(CC(=O)Nc4cccc5c4CCCC5)CC3)n2)c1 | 5 | 0 | 1 | 4 | 0 | 0 | 0 | 10 | 5 | 6 | 0 | 14 |
| O=C(C1CCN(c2nccc(Nc3ccccc3)n2)CC1)N1CC[C@@H](O)C1 | 0 | 0 | 14 | 5 | 4 | 4 | 4 | 12 | 4 | 0 | 0 | 10 |
